For six compounds, Ki and IC50 results are on record in ChEMBL document CHEMBL1124034, “Adenosine deaminase inhibitors. Synthesis and biological activity of deaza analogues of erythro-9-(2-hydroxy-3-nonyl)adenine” (J Med Chem, 1988).

SMILES strings stand for the structures.

In assay [1] the target is T1, Adenosine deaminase (Bos taurus, UniProt P56658).
T1 sequence (P56658 whole entry): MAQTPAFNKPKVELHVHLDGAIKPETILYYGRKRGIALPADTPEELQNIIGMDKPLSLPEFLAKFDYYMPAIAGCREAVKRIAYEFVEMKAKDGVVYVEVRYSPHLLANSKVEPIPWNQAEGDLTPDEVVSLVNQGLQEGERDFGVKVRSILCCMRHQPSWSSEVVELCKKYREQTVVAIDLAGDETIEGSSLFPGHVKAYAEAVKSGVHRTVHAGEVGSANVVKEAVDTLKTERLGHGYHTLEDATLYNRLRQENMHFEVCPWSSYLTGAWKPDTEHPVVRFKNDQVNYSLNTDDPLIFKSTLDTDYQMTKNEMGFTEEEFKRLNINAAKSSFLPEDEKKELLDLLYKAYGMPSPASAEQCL
In words: Inhibition constant (Ki) against calf intestine adenosine deaminase.

Assay [2] addresses T2, Adenosine deaminase (Homo sapiens, UniProt P00813).
T2 sequence (P00813 whole entry): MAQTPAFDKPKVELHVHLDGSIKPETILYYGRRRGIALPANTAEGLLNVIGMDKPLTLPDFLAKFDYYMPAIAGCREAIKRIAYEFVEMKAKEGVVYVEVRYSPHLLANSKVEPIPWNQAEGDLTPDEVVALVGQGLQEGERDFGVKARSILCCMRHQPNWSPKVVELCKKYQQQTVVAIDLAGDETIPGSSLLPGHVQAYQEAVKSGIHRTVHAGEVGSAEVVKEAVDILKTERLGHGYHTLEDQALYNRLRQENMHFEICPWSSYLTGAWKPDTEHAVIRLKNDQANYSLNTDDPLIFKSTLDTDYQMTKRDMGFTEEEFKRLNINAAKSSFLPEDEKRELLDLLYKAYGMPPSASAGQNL
The assay can be described thus: Inhibition constant (Ki) against Human erythrocyte adenosine deaminase.

The subject of assay [3] is HeLa. In words: In vitro antitumor activity against human HeLa cell line at 144 hr. As to conditions: read-out: ID50 (the source's name). Format: functional. The procedure, abridged:
(§1)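 Human HeLa (cervix carcinoma) and KB (oral epidermoid carcinoma) monolayers in Eagle's MEM with nonessential amino acids, Earle's BSS, 10% fetal calf serum and penicillin/streptomycin/kanamycin. Exponentially growing cells (5×10^5) were exposed to varying drug concentrations for 72 or 144 h and counted by Coulter counter. ID50 is the concentration giving 50% growth inhibition versus untreated controls.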

Assay [4] relates to HeLa. The assay can be described thus: In vitro antitumor activity against human HeLa cell line at 72 h. Format: functional. As to conditions: read-out: ID50 (the source's name). The procedure, abridged:
as §1

In assay [5] the test system is KB. The assay can be described thus: In vitro antitumor activity against human KB cell line at 144 h. In kind it is functional. The settings on record: read-out: ID50 (the source's name). The procedure, abridged: as §1
Assay [6] has as its system KB. The assay can be described thus: In vitro antitumor activity against human KB cell line at 72 h. In kind it is functional. As to conditions: read-out: ID50 (the source's name). The procedure, abridged: as §1
A further assay has as its system L1210. In words: In vitro antitumor activity against murine L1210 cell line at 72 h. Format: functional. As to conditions: Mus musculus, L1210, 72 h; read-out: ID50 (the source's name).
Assay [7] deals with P388. The assay can be described thus: In vitro antitumor activity against murine P388 cell line at 72 h. As to conditions: Mus musculus, P388, 72 h; read-out: ID50 (the source's name). In kind it is functional.
Assay [8] deals with P388. The assay can be described thus: In vitro antitumor activity against murine doxorubicin-resistant P388 cell line at 72 h. In kind it is functional. As to conditions: Mus musculus, P388, 72 h; read-out: ID50 (the source's name).
Assay [9] has as its system HeLa. The assay can be described thus: In vitro antitumor activity against human HeLa cell line at 144 h. In kind it is functional. As to conditions: read-out: ID50 (the source's name). The procedure, abridged: as §1
For assay [10], the system named is P388. In words: In vitro antitumor activity against murine doxorubicin resistant P388 cell line at 72 h. In kind it is functional. The settings on record: Mus musculus, P388, 72 h; read-out: ID50 (the source's name).

What is called Ki is the equilibrium dissociation constant of an inhibitor or competing ligand from its target. `CCCCCCC(C(C)O)n1cnc2c(N)cccc21` (centres undefined): the values for the Ki at Adenosine deaminase [1] and at Adenosine deaminase [2] were 71 µM and 15 µM, respectively. The IC50 turned out to be 18.6 µM with HeLa [3]; 38.3 µM with HeLa [4]; 30.1 µM in the assay with KB [5]; 32.8 µM in the assay with KB [6]; 26.8 µM in the assay with L1210; 62.9 µM in the assay with P388 [7]. The IC50 in the assay on P388 [8] stood at 47.9 µM.
At Adenosine deaminase [2], `CCCCCCC(C(C)O)n1cnc2c(N)nccc21` (centres undefined) returned a Ki of 0.0063 µM. For the same compound, the IC50 in the assay on HeLa [9] was 18.6 µM; in the assay with HeLa [4], 142 µM; with KB [5] it was 5.5 µM; in the assay with KB [6], 31.9 µM; with L1210, 18.6 µM; in the assay with P388 [7], 21.8 µM. Besides, in the assay on P388 [10], the IC50 is 19.2 µM.
Turning to `CCCCCCC(C(C)O)n1ccc2c(N)ncnc21` (centres undefined), the Ki on Adenosine deaminase [1] was 400 µM; at Adenosine deaminase [2] it was 180 µM. Besides, the IC50 with HeLa [9] came to 4.7 µM; in the assay with HeLa [4], 60.4 µM; in the assay with KB [5], 8.5 µM; in the assay with KB [6] it was 20.7 µM; with L1210, 18.4 µM; with P388 [7] it was 20.7 µM. Also, in the assay on P388 [10], the IC50 is 3.8 µM.
`CCCCCCC(C(C)O)n1cnc2c(N)ccnc21` (centres undefined): the inhibition constant (Ki) at Adenosine deaminase [2] stood at 0.12 µM. For the same compound, the IC50 turned out to be 21.8 µM in the assay with HeLa [9]; 112 µM with HeLa [4]; 30 µM in the assay on KB [5]; 49.1 µM in the assay with KB [6]; 49.1 µM in the assay on L1210; 98.2 µM in the assay with P388 [7]. The IC50 in the assay with P388 [10] stood at 38.2 µM.
As for `CCCCCC[C@@H]([C@@H](C)O)n1cnc2c(N)ncnc21` [EHNA], the affinity at Adenosine deaminase [2], expressed as Ki, was 0.0043 µM. Also, the IC50 came out at 23.4 µM in the assay on HeLa [9]; 179 µM in the assay on HeLa [4]; 46.3 µM in the assay with KB [5]; 81.6 µM in the assay on KB [6]; 22.9 µM with L1210; 27.2 µM in the assay on P388 [7]. Besides, the IC50 in the assay with P388 [10] was found to be 13.4 µM.
Turning to `Nc1ncnc2c1ncn2[C@@H]1O[C@H](CO)[C@@H](O)[C@@H]1O` [VIDARABINE], the IC50 in the assay on HeLa [3] was 27.7 µM; with HeLa [4], 46 µM; with KB [5], 25.4 µM; in the assay with KB [6] it was 89.8 µM; with L1210 it was 23.6 µM; with P388 [7], 12.7 µM. Moreover, the IC50 in the assay on P388 [8] is 10.8 µM.
